Myeloid diff MLP = compounds promoting myeloid differentiation. ER-HoxA9 myeloid progenitors, lysozyme-GFP differentiation, flow cytometry. calls only at 10 µM. 360,000 tested, 1% active;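 active = normalized GFP-positive differentiation at or above the plate's own cutoff, the solvent-only control mean plus 3 SD; inconclusive = no clear call, values can overlap the other calls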;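 also: cells exposed to compound for four days before flow analysis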
T cell modulator = T cell immune modulation candidate; 2C CD8+ T cell-vesicle binding, flow cytometry; stronger effect = lower value; response (vesicle binding), % at 7 µM; 330,000 tested, 0.068% active; AID 2052;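 active = response, share of CD8 T cells binding vesicles, and their 90th percentile fluorescence all below set limits, cut at about 80% in these data, passing the limit was not always enough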;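 also: values below 100% mean blocked vesicle binding to the CD8+ T cells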
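Test system: purified 2C TCR transgenic mouse naive CD8+ T cells. Probe or stimulus: QL9-peptide-loaded Drosophila micro-vesicles bearing Ld, ICAM-1 and B7-1. Incubation: binding step 1.5 h, 37 °C, antibody labelling 20 min, ice. Measured by: flow cytometry of vesicle-bound cells.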
Rin1 Abl inh = inhibitors of human Rin1-Abl protein interaction | P00519+Q13671 | 360,000 tested, 0.4% active | TR-FRET Rin1/Abl binding, biochemical | inhibition, % at 7.35 µM | AID 588664; in the data active = inhibition above about 5%, passing the limit was not always enough
Rce1 inh = blocks yeast Ras-converting enzyme; 290,000 tested, 0.27% active; calls only; yeast membranes, quenched prenylated peptide cleavage fluorescence;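 active = fall in fluorescence gain of 50% or more versus controls, with final raw signal at or below 3038400; inconclusive = same 50% fall but final raw signal above 3038400; inactive = fall in fluorescence gain under 50%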;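 also: plate controls were neutral control wells for no effect and wells lacking membranes for full effect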
GRK2 aptamer HTS = inhibitors of human GRK2 displacing RNA aptamer | P25098 | bead flow cytometry, FAM-aptamer displacement from GRK2 | inhibition of aptamer binding, % at 10 µM | 330,000 tested, 0.59% active | AID 488847;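 active = inhibition of aptamer binding above 40%, roughly 3 SD of noise, on plates passing a quality check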;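 also: median bead fluorescence of bound FAM aptamer so fluorescent compounds give negative values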
Target sequence (P25098 whole entry, looked up): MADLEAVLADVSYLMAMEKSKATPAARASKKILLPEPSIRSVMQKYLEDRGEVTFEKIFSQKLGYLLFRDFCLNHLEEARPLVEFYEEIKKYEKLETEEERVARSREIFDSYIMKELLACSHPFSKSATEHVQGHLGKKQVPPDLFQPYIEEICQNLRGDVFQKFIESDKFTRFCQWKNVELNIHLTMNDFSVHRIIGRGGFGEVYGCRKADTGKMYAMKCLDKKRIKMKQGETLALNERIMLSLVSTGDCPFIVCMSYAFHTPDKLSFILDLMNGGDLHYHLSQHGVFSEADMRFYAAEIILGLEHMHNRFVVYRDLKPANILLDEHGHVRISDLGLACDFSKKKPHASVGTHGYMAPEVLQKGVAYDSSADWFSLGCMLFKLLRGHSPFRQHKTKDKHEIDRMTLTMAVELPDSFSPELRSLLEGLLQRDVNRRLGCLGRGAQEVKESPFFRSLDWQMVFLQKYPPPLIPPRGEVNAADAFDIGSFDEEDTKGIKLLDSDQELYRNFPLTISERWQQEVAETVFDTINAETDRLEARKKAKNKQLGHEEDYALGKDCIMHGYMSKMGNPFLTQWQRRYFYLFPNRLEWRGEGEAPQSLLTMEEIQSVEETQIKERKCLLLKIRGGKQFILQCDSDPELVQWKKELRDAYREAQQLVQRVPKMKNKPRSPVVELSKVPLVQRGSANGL
SKN-1 block = blocks SKN-1 activity in C. elegans | 360,000 tested, 0.49% active | inhibition, % at 21.8 µM | AID 624304 | C. elegans VP596 Pgst-4::GFP/RFP ratio, acrylamide-induced, 24 h;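 active = interference check ratio from 0.5 to 1.5 plus GFP to RFP signal ratio inhibition reaching or exceeding a fixed threshold, cut at about 30% in these data, passing the limit was not always enough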
GRK2 CP1 = confirmation of human GRK2 inhibitors displacing RNA aptamer. shares compounds with GRK2 aptamer HTS. bead-bound GRK2, FAM-aptamer displacement, flow cytometry. aptamer displacement, % at 10 µM. 2,000 tested, 4% active;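 active = aptamer displacement above 40%, near three times the noise of non-fluorescent compounds, on plates passing quality checks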;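 also: negative values mostly reflect intrinsic compound fluorescence rather than true enhancement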
Aptamer quench SP = quenches fluorescent RNA aptamer, GRK2 hit artifact. shares compounds with GRK2 aptamer HTS. Carboxyfluorescein RNA aptamer on beads, flow cytometry quenching; stronger effect = lower value. fluorescence response (% of DMSO), % at 10 µM. 2,000 tested, under 10 active;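 active = compounds that quench the bead-bound fluorescent RNA probe, cutting fluorescence to under half of the solvent control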;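 also: counterscreen run without GRK2 so only probe quenching by compound is measured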
GRK2 CP2 = confirmation of human GRK2 inhibitors binding RNA aptamer site; shares compounds with GRK2 aptamer HTS; bead-bound GRK2, FAM-aptamer displacement, flow cytometry; inhibition of aptamer binding, % at 10 µM; 360 tested, under 10 active; AID 504782;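 active = inhibition of aptamer binding above 40%, about triple the noise seen with nonglowing compounds, on plates passing quality control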;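 also: negative values mostly come from compounds that fluoresce themselves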
FAM quench SP = counter-screen for GRK2 binding hits: quenchers of fluorescent RNA aptamer; shares compounds with GRK2 aptamer HTS; carboxyfluorescein RNA aptamer beads, flow cytometry quenching; stronger effect = lower value; fluorescence response vs DMSO, % at 10 µM; 360 tested, under 10 active;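 active = response vs DMSO under 50%, meaning signal dropped by over half, treated as fluorescence quencher; inconclusive = no clear call, values can overlap the other calls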;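 also: labelled aptamer on streptavidin beads without GRK2 as a quench counter-screen; 100% = bead fluorescence of DMSO wells and lower means quenching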
Numbers without * were called inactive; i = inactive; ? = inconclusive; nt = no result given. The list is not random: actives were taken first. Their share in the collection is about 2.6%.

SMILES	Myeloid diff MLP	T cell modulator	Rin1 Abl inh	Rce1 inh	GRK2 aptamer HTS	SKN-1 block	GRK2 CP1	Aptamer quench SP	others
Cc1cc(C(=O)N/N=C/c2c(C)nn(-c3ccccc3)c2C)c(C)o1	i	400	0	i	3	7	nt	nt
Nc1[nH]n(-c2ccccc2)c(=O)c1N=Nc1ccc2ncsc2c1	i	392	-9	i	0	0	nt	nt
CCOC(=O)c1cnc2c(C#N)c(C)nn2c1C	i	185	-2	i	47*	0	-4	100
Cc1ccc(NC(=O)C2CCC(=O)N2)cc1C (centres undefined)	i	207	-1	i	0	-19	nt	nt
COc1ccc2cc3cc(C(=O)N4CCN(c5ccccn5)CC4)oc3nc2c1	i	464	-4	i	57*	-5	1	98
OC(c1ccc(OCc2ccccc2)cc1)c1nnc(-c2ccccc2)o1 (centres undefined)	i	639	2	i	5	4	-1	98
COc1ccc(S(=O)(=O)N2CCN(C(=O)c3cc4c(s3)CCC4)CC2)cc1	i	489	-2	nt	82*	-2	25	109
Cc1c(NS(=O)(=O)c2ccccc2)c(=O)n(-c2ccccc2)n1C	i	195	3	nt	2	-3	nt	nt
Cc1cc(NC(=O)COC(=O)COc2ccc(Cl)c(C)c2)no1	i	nt	-6	nt	nt	-17	nt	nt
Cc1cc(/C(N)=N/OC(=O)Nc2ccccc2)no1	i	322	1	i	2	5	nt	nt
CN(CC(=O)Nc1ccc(F)cc1)C(=O)COC(=O)CN1C(=O)NC2(CCCC2)C1=O	i	0	3	i	0	1	nt	nt
COC(=O)c1ccc(N2CCc3ccccc32)c([N+](=O)[O-])c1	i	i	-2	i	52*	2	0	97
O=C(O)/C=C/C(=O)NC1CCC(CC2CCC(NC(=O)/C=C/C(=O)O)CC2)CC1 (centres undefined)	i	295	3	i	2	11	nt	nt
CCOc1c2c(nc3ccc(Cl)cc13)CCC2	i	176	1	i	2	12	nt	nt	GRK2 CP2=18;FAM quench SP=104
CCOC(=O)C1CCCN(CCC(C)c2ccccc2)C1 (centres undefined)	i	236	-2	i	78*	-3	2	102
O=C(c1ccc(OC2CCN(C/C=C/c3ccccc3)CC2)cc1)N1CCCC1	i	332	3	i	0	7	nt	nt
CCn1c(CSc2nnc(-c3ccc4c(c3)OCO4)o2)nc2cc(S(=O)(=O)N(C)C)ccc21	i	230	-2	nt	43*	-4	-2	105
CN(C)Cc1ccccc1CNC(=O)c1ccc(Cl)c(S(=O)(=O)NC2CC2)c1	i	nt	-4	nt	nt	8	nt	nt
O=S(=O)(/N=C(/Nc1cccc2ccccc12)c1ccccc1)c1cccs1	i	350	3	i	0	-15	nt	nt
O=C(O)CN1C(=O)c2ccc(Oc3ccc4c(c3)C(=O)N(CC(=O)O)C4=O)cc2C1=O	i	149	1	i	0	3	nt	nt
COc1cc2c(=O)n(Cc3ccccc3)c(=O)n(CC(=O)NCC3CCCO3)c2cc1OC (centres undefined)	i	319	-3	i	0	9	nt	nt
Cc1cccc(C)c1NC(=O)C(c1cccc2ccccc12)n1c(=O)c(-c2cc3ccccc3[nH]2)nc2ccccc21 (centres undefined)	i	nt	nt	nt	nt	3	nt	nt
CCCCn1c(N)c(N(CCOC)C(=O)c2ccc(F)c(S(=O)(=O)N3CCOCC3)c2)c(=O)[nH]c1=O	i	149	-1	i	0	-4	nt	nt
Cc1ccc2c(c1)n([O-])c1c([n+]2=O)CCCC1	i	417	-3	i	52*	-6	-5	103
O=C(CSCc1ccc(Br)cc1)Nc1ccc(S(=O)(=O)N2CCOCC2)cc1	i	322	-1	i	24	18	nt	nt
SMILES	Myeloid diff MLP	T cell modulator	Rin1 Abl inh	Rce1 inh	GRK2 aptamer HTS	SKN-1 block	GRK2 CP1	Aptamer quench SP	others
Cc1nc(C(F)(F)F)ccc1C(=O)N1CCC(C)(C(=O)NS(=O)(=O)C2CC2)C1 (centres undefined)	i	nt	1	nt	nt	0	nt	nt
CC(C(=O)NN=C(c1ccccc1)c1ccccc1)N1CCOCC1 (centres undefined)	i	458	1	i	3	1	nt	nt
CC1CCCCN1CCCNC(=O)CN1C(=O)c2cccnc2Oc2ccc(Cl)cc21 (centres undefined)	i	706	2	i	0	14	nt	nt
COc1ccc(N2CCN(C(=O)CCCOc3cc(=O)n(C)c4ccccc34)CC2)cc1	i	589	-1	i	56*	6	-1	99
COc1ccc(NC(=O)c2cc(-c3ccco3)on2)cc1	i	0	0	i	5	16	nt	nt
Cc1cccc(-n2c(N)c(C(=O)NCCN3CCOCC3)c3nc4ccccc4nc32)c1	nt	286	nt	i	100*	nt	1	95
CC(=O)CSc1nc2cc3c(cc2cc1C#N)OCCO3	i	290	-20	i	60*	10	nt	nt	GRK2 CP2=4;FAM quench SP=100
COc1ccccc1NC(=O)N(C)C[C@H]1OCc2cnnn2CCCC(=O)N([C@H](C)CO)C[C@H]1C	i	nt	3	nt	nt	-13	nt	nt
CCN(CC)CCn1c(OC)cc(=O)[nH]c1=O	i	328	-3	i	69*	27	-5	101
COC(=O)c1cc(O)cc(OC)c1C(=O)c1c(O)cc(C)cc1O	?	160	1	i	4	-11	nt	nt
Cc1ccc2cc(CCNC(=O)C(=O)c3c[nH]c4ccccc34)c(=O)[nH]c2c1	i	138	-5	nt	71*	-13	17	98
CCNc1c(NS(=O)(=O)c2ccc(OC)c(Cl)c2)c(=O)oc2ccccc12	i	711	3	i	69*	8	5	101
COc1ccc(C(=O)NC(Cn2ccnc2)C(C)(C)C)cc1OC1CCN(C(C)C)CC1 (centres undefined)	i	101	-2	i	80*	5	nt	nt	GRK2 CP2=-3;FAM quench SP=102
NC(=S)Cc1ccccc1Cl	i	326	-5	i	3	-16	nt	nt
Cc1ccc(C)n1-c1ccc(C(=O)NN)s1	i	299	-3	i	2	1	nt	nt

Screening data deposited in PubChem BioAssay by several laboratories.
